# Cl transport mod: KCC2 (human) Cl- transport modulation. Q9H2X9. hit rate 2.2% among 190,000. KCC2 cells, thallium flux FluoZin-2 fluorescence. B-score of Tl+ flux slope (higher = more flux/activation; lower = inhibition) at 10 µM;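 active = thallium flux slope and its plate-corrected score both differing from the plate sample mean at a set confidence after two filtering rounds, in either direction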;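 also: slope of fluorescence scaled to starting intensity during 10 to 20 s after thallium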
# b-catenin transl: beta-catenin nuclear translocation modulation; nuclear translocation activity, % at 5 µM; hit rate 0.3% among 190,000; HeLa beta-catenin nuclear translocation, immunofluorescence imaging; AID 1665;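 active = nuclear translocation activity above 50% at 5 µM, with a well cell count of 50 or more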;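 also: per-cell ratio of nuclear to cytoplasmic median beta-catenin stain intensity; plate controls were DMSO negative control for no effect and GSK-3 inhibitor IX positive control for full effect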
#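 Test system: human HeLa cell line; Doses: 5 µM primary, 0.02–20 µM confirmation; Incubation: 24 h compound exposure, 37°C; Detection: beta-catenin immunofluorescence imaging with DAPI; Read-out: beta-catenin nuclear/cytoplasmic ratio, % activation.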
# MT stabilizer: stabilizes microtubules in HeLa cells. HeLa tubulin immunostaining HCS, 24 h; share of cells brighter than vehicle mean+2SD. % tubulin-high responders, % at 10 µM. hit rate 0.83% among 200,000. AID 2205;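 active = plate Z-score above 3 for both tubulin-high and condensed-nucleus cell shares, with cell loss under 80%, at 10 µM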;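 also: anti alpha tubulin signal scored within the nucleus-defined area of each cell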
# ROMK mod: human ROMK K+ channel modulation, primary screen; Tet-inducible ROMK, thallium flux fluorescence; actives lie on both sides; B-score at 10 µM; hit rate 2% among 130,000;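 active = signal ratio slope over the read window, or its plate-corrected B-score, at least 3 SD from the plate mean, either direction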;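 also: B-score of the F/F0 ratio slope over 7 to 12 s after thallium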
# Target sequence (P48048 whole entry, looked up): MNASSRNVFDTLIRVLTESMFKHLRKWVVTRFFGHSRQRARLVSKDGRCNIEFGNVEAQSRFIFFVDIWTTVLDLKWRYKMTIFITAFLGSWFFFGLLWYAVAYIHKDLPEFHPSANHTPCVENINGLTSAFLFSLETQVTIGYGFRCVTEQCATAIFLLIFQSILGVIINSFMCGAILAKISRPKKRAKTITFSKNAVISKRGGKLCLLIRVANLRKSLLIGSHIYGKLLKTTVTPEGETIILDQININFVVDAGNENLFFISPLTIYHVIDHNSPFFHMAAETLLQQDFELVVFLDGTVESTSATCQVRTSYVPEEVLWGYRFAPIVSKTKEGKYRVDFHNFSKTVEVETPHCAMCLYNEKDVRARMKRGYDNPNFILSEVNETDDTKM
# DTT redox prof: compounds producing H2O2 with reducing agent – biochemical, NIH compound library profiling, artefact control for MLSCN library redox annotation, primary screen; hit rate 0.03% among 200,000; activation, % at 10 µM; DTT-dependent redox cycling H2O2, phenol red/HRP absorbance; 100% = 100 µM peroxide control, 0% = buffer; AID 878;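 active = activation of at least 50% relative to the plate's high and low controls in the primary single-dose screen; inactive = activation below 50%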;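 also: compound incubated with DTT at 0.8 mM final as the reducing agent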
# Numbers without * were called inactive; i = inactive; / = no result given. This is a sample that favours compounds with a hit; in the whole collection about 3.7% have one here.
SMILES,Cl transport mod,b-catenin transl,MT stabilizer,ROMK mod,DTT redox prof
On1nnc2cc(C(F)(F)F)ccc21,-0.031,-4,5,0.87,-2
CC(=O)N1/C(=C/c2ccc(N(C)C)cc2)C(=O)c2ccccc21,-0.72,2,20*,/,-1
CC(=O)N1c2ccc(Cl)cc2C2C=CCC2C1c1cccc2ccccc12 (configuration not stated),-0.26,82*,12*,/,1
COc1ccc(/C=C/C(=O)OCC(=O)NCc2ccco2)c(OC)c1,-0.54,4,4,1.6,0
OC(CNCc1ccccc1)COCc1ccc(Cl)cc1 (configuration not stated),1.1,-4,2,-1.9,0
Clc1ccc(C2=Nn3c(nnc3-c3n[nH]c4c3CCC4)SC2)cc1Cl,-1.1,-1,19*,/,2
Cc1ccc(Nc2nnc(-c3ccccc3N)o2)cc1C,0.94,1,/,-1.4,/
O=C1CC(c2cccc([N+](=O)[O-])c2)c2c(ccc3ccccc23)N1 (configuration not stated),-0.17,-1,50*,-0.32,1
COc1ccc(NS(=O)(=O)c2cc(NC(=O)c3ccc(F)cc3)ccc2OC)cc1,-0.76,1,3,0.016,0
O=C(COc1ccccc1-c1ccccc1)NCc1cccc(Cl)c1,0.018,-3,6,/,0
COc1cc(C2CC(=O)c3cnc(N4CCN(Cc5ccccc5)CC4)nc3C2)cc(OC)c1OC (configuration not stated),-0.5,83*,43*,2.8,2
C(=C\c1ccccc1)/C=N/Nc1nc2ccccc2[nH]1,-0.28,21,13*,/,1
COc1ccc(NC(=O)c2ccc(F)cc2)cc1S(=O)(=O)Nc1cc(C)ccc1Br,0.19,1,16*,0.021,-1
Cc1cccc(NC(=S)NC(=O)c2ccco2)n1,28*,0,1,/,0
Cc1c(C#N)c(NC(=O)CCl)n(Cc2cccs2)c1C,0.32,4,40*,-0.49,-2
COC(=O)C1=C(C)N(C2CCCCC2)C(=O)/C1=C\c1cccs1,1.1,-1,3,-0.43,0
COC(=O)c1cc(C(=O)N2CCN(c3ccccc3OC)CC2)cc([N+](=O)[O-])c1,-0.046,70*,27*,-1.3,-1
Cc1ccc(C2c3c(oc4ccccc4c3=O)C(=O)N2c2nncs2)cc1 (configuration not stated),0.21,-1,/,0.27,/
CCN(CC)c1cnn(C/C(=N\OC)c2ccc(Cl)cc2)c(=O)c1Br,-3.7*,/,2,/,0
CN(Cc1ccccc1)C(=S)NC(=O)c1ccc(-c2ccccc2)cc1,29*,2,8,/,0
CCOC(=O)c1c(NC(=O)CN2CCN(C)CC2)sc(C(=O)Nc2ccccc2)c1C,-0.4,-1,36*,-2.2,-1
COc1ccc2sc(NC(=O)c3ccco3)nc2c1,0.064,-6,3,/,-1
COc1ccc(NC(=O)Nc2ccon2)c(OC)c1,-0.31,-1,3,-0.0041,1
CCCCOn1c(C)c(C(=O)OCC)c2c3no[n+]([O-])c3ccc21,-0.31,/,6,/,2
CC(C)NC(=O)/C(=C/c1cn(-c2ccccc2)nc1-c1cccc([N+](=O)[O-])c1)NC(=O)c1ccccc1,0.43,-2,4,0.03,1
SMILES,Cl transport mod,b-catenin transl,MT stabilizer,ROMK mod,DTT redox prof
O=[N+]([O-])c1cccc2c3c([nH]c12)CCCC3,0.008,0,/,/,/
NC(=NCCc1ccccc1)NS(=O)(=O)c1ccccc1,-0.21,-3,3,0.62,-1
O=C(Nc1ccccc1-c1nc2ccccc2o1)c1ccc2c(c1)OCCO2,0.31,/,15*,/,4
Cc1cc(Cl)ccc1C(=O)C1CCCN(C(=O)c2cnsn2)C1 (configuration not stated),-0.11,1,2,-0.13,0
CCOC(=O)c1[nH]c(C)c(C(=O)OC(C)C(=O)Nc2ncc(Cl)cc2Cl)c1C (configuration not stated),-0.46,0,42*,/,2
CCOC(=O)c1[nH]c2ccc(OC)cc2c1C,-0.05,/,3,-0.27,1
COc1cc(NC(=O)N2CCNC2=O)cc(C(=O)Nc2cccc(C(F)(F)F)c2)c1,0.12,55*,/,/,/
O=C(NCc1ccco1)C(c1cccs1)N(C(=O)C1COc2ccccc2O1)c1cccc(O)c1 (configuration not stated),-1.3,2,8,-7.2*,3
Cc1ccc2nc(N3C(=O)C(O)=C(C(=O)c4ccco4)C3c3cccs3)sc2c1 (configuration not stated),/,-4,4,-2.6*,0

# High-throughput results as filed in PubChem BioAssay.
